{
  "source": "ChEMBL document CHEMBL4699650",
  "about": "“SAR Investigation and Discovery of Water-Soluble 1-Methyl-1,4-dihydroindeno[1,2-c]pyrazoles as Potent Tubulin Polymerization Inhibitors” (J Med Chem, 2020)",
  "key": {"HepG2 [1]": {"system": "HepG2", "assay": "Induction of cell cycle arrest in human HepG2 cells assessed as accumulation in G2/M phase at 10 nM incubated for 24 hrs by propidium iodide staining based flow cytometry (reference value: 12.59%)", "assay_type": "functional"}, "HepG2 [2]": {"system": "HepG2", "assay": "Induction of apoptosis in human HepG2 cells assessed as late apoptotic cells at 20 nM incubated for 24 hrs by Annexin V-PE and 7-AAD staining based flow cytometry (reference value: 2.33 %)", "assay_type": "functional", "in_short": "(§1)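 HepG2 cells seeded at 3 × 10⁵ cells/well, adhered overnight, exposed at 5, 10 or 20 nM for 12 or 24 h. Harvested into Annexin V binding buffer and stained with annexin V-PE and 7-AAD for 15 min at room temperature in the dark, then analysed by flow cytometry. Gates: live (−/−), early apoptotic (+/−), late apoptotic (+/+), necrotic (−/+).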"}, "[3]": {"assay": "Toxicity in Balb/c nude mouse xenografted with human HepG2 cells assessed as change in body weight at 10 mg/kg, iv administered every 2 days for 21 days (reference value: 7.8 % )", "assay_type": "organism-based", "settings": "in vivo, 504 h, time 21 day"}, "HepG2 [4]": {"system": "HepG2", "assay": "Induction of apoptosis in human HepG2 cells assessed as late apoptotic cells at 5 nM incubated for 24 hrs by Annexin V-PE and 7-AAD staining based flow cytometry (reference value: 2.33 %)", "assay_type": "functional", "in_short": "as §1"}, "[5]": {"assay": "Antiproliferation activity against human A549/Taxol cells assessed as cell growth inhibition measured after 72 hrs by MTT assay", "assay_type": "functional", "in_short": "(§2)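 Cells grown in RPMI-1640 with 10% FBS at 37 °C, 5% CO2, seeded at 4−7 × 10³ cells/well and left to adhere overnight. Exposed to a range of concentrations for 72 h, then MTT (2.5 mg/mL stock) added for 4 h. Formazan dissolved in DMSO and absorbance read at 570 nm. GI50 taken as the concentration giving 50% growth inhibition, reported as mean ± SD of at least three independent experiments.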"}, "HepG2 [6]": {"system": "HepG2", "assay": "Induction of apoptosis in human HepG2 cells assessed as early apoptotic cells at 5 nM incubated for 12 hrs by Annexin V-PE and 7-AAD staining based flow cytometry (reference value: 4.52%)", "assay_type": "functional", "in_short": "as §1"}, "HepG2 [7]": {"system": "HepG2", "assay": "Induction of apoptosis in human HepG2 cells assessed as early apoptotic cells at 20 nM incubated for 24 hrs by Annexin V-PE and 7-AAD staining based flow cytometry (reference value: 4.16 %)", "assay_type": "functional", "in_short": "as §1"}, "HepG2 [8]": {"system": "HepG2", "assay": "Antitumor activity against human HepG2 cells xenografted in Balb/c nude mouse assessed as reduction in tumor volume at 25 mg/kg, ig qd administered for 21 days measured at 3 days interval during compound dosing relative to control", "assay_type": "functional", "design": "scale not given: the % may be the effect or the level left", "settings": "time 21 day"}, "HepG2 [9]": {"system": "HepG2", "assay": "Induction of apoptosis in human HepG2 cells assessed as early apoptotic cells at 5 nM incubated for 24 hrs by Annexin V-PE and 7-AAD staining based flow cytometry (reference value: 4.16 %)", "assay_type": "functional", "in_short": "as §1"}, "HepG2 [10]": {"system": "HepG2", "assay": "Induction of cell cycle arrest in human HepG2 cells assessed as accumulation in G2/M phase at 20 nM incubated for 24 hrs by propidium iodide staining based flow cytometry (reference value: 12.59%)", "assay_type": "functional"}, "[11]": {"assay": "Toxicity in Balb/c nude mouse xenografted with human HepG2 cells assessed as change in body weight at 25 mg/kg, po qd administered for 21 days measured at 3 days interval during compound dosing (reference value: - 17.2 % )", "assay_type": "organism-based", "settings": "in vivo, 504 h, time 21 day", "in_short": "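Nude mice received 200 μL PBS with HepG2 cells (1 × 10⁷ cells/mL) subcutaneously in the right armpit. At 90 mm³ tumour volume, randomized to 5 per group. Dosed 25 mg/kg as a 2.5 mg/mL distilled-water solution, intragastric once daily for 21 days; distilled water as vehicle. Body weight recorded every 3 days; change given as initial vs end weight.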"}, "HepG2 [12]": {"system": "HepG2", "assay": "Induction of apoptosis in human HepG2 cells assessed as live cells at 20 nM incubated for 24 hrs by Annexin V-PE and 7-AAD staining based flow cytometry (reference value: 93.2%)", "assay_type": "functional", "in_short": "as §1"}, "HepG2 [13]": {"system": "HepG2", "assay": "Induction of apoptosis in human HepG2 cells assessed as necrotic cells at 10 nM incubated for 24 hrs by Annexin V-PE and 7-AAD staining based flow cytometry (reference value: 0.34 %)", "assay_type": "functional", "in_short": "as §1"}, "HepG2 [14]": {"system": "HepG2", "assay": "Induction of apoptosis in human HepG2 cells assessed as PARP cleavage at 2.5 to 20 nM incubated for 24 hrs by western blot analysis", "assay_type": "functional, cell-based", "settings": "dose nM 2.5-20, time 24.0 hrs", "in_short": "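Lysates (20 μg protein) separated by 10% PAGE and blotted to PVDF. Probed for Bax, Bcl-2, cleaved caspase-3 and cleaved PARP, detected by ECL and quantified by densitometry.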"}, "[15]": {"assay": "Selectivity index, ratio of GI50 for cytotoxicity against human L02 cells to GI50 for antiproliferation activity against human HepG2 cells assessed as cell growth inhibition measured after 72 hrs by MTT assay", "assay_type": "toxicity, cell-based", "settings": "L02 cells and HepG2 cells, read-out: RatioGI50", "in_short": "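MTT assay: cells seeded 4–7 × 10³/well, adhered overnight, exposed to a concentration series for 72 h. MTT (2.5 mg/mL stock) added for 4 h, crystals dissolved in DMSO, absorbance read at 570 nm. GI50 is mean ± SD of ≥3 independent experiments. Selectivity = GI50 on normal LO2 / GI50 on HepG2. Resistance fold = GI50 on resistant cells / GI50 on sensitive cells.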"}, "HCT-116": {"system": "HCT-116", "assay": "Antiproliferation activity against human HCT116 cells assessed as cell growth inhibition measured after 72 hrs by MTT assay", "assay_type": "functional", "in_short": "as §2"}, "[16]": {"assay": "Toxicity in Balb/c nude mouse xenografted with human HepG2 cells assessed as adverse signs at 5 to 10 mg/kg, iv administered every 2 days for 21 days", "assay_type": "organism-based", "settings": "in vivo, 504 h, dose 5-10 mg/kg, time 21 day"}, "[17]": {"assay": "Toxicity in Balb/c nude mouse xenografted with human HepG2 cells assessed as change in body weight at 5 mg/kg, iv administered every 2 days for 21 days (reference value: 7.8 % )", "assay_type": "organism-based", "settings": "in vivo, 504 h, time 21 day"}, "HepG2 [18]": {"system": "HepG2", "assay": "Antitumor activity against human HepG2 cells xenografted in iv dosed Balb/c nude mouse assessed as tumor growth inhibition administered every 2 days for 21 days", "assay_type": "functional, organism-based", "settings": "time 21.0 day", "in_short": "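Nude mice received 200 μL PBS containing HepG2 at 1 × 10⁷ cells/mL subcutaneously in the right armpit. Randomised at 90 mm³ tumour volume, five per group. Compound given iv as a 2.0 mg/mL solution in distilled water, 5 or 10 mg/kg every two days for 21 days, with a water vehicle group. Tumour volume (L × W²/2) and body weight recorded every 3 days. Inhibition = (1 − RTV treated/RTV vehicle) × 100%.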"}, "HepG2 [19]": {"system": "HepG2", "assay": "Induction of cell cycle arrest in human HepG2 cells assessed as accumulation in G1 phase at 20 nM incubated for 24 hrs by propidium iodide staining based flow cytometry (reference value: 60.76%)", "assay_type": "functional"}, "HepG2 [20]": {"system": "HepG2", "assay": "Induction of cell cycle arrest in human HepG2 cells assessed as accumulation in S phase at 5 nM incubated for 24 hrs by propidium iodide staining based flow cytometry (reference value: 26.65%)", "assay_type": "functional"}, "[21]": {"assay": "Aqueous solubility of compound in DMSO at pH 7.4 by HPLC analysis", "assay_type": "physicochemical", "settings": "aqueous medium", "in_short": "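Solubility measured at pH 7.4. DMSO stock (10 mg/mL) diluted in methanol to five levels to build an HPLC peak-area standard curve. Compound added to 1 mL buffer to make a saturated solution, and the peak area of that solution analysed by HPLC on a C18 column. Solubility calculated from the standard curve.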"}},
  "note": "Activity calls are given as the source filed them. No cut-off for these calls is given here.",
  "data": [
    {"smiles": "CCOc1cccc(Nc2nn(C)c3c2Cc2cc(OCC)c(OCCCN)cc2-3)c1", "values": [
      {"measurement": "Activity", "setting": "HepG2 [1]", "result": 56.07, "unit": "%"},
      {"measurement": "Activity", "setting": "HepG2 [2]", "result": 10.7, "unit": "%"},
      {"measurement": "Activity", "setting": "[3]", "result": 6.9, "unit": "%"},
      {"measurement": "Activity", "setting": "HepG2 [4]", "result": 4.33, "unit": "%"},
      {"measurement": "GI50", "setting": "[5]", "result": 14.7, "unit": "nM"},
      {"measurement": "Activity", "setting": "HepG2 [6]", "result": 5.66, "unit": "%"},
      {"measurement": "Activity", "setting": "HepG2 [7]", "result": 36.6, "unit": "%"},
      {"measurement": "Activity", "setting": "HepG2 [8]", "result": 57, "unit": "%"},
      {"measurement": "Activity", "setting": "HepG2 [9]", "result": 9.75, "unit": "%"},
      {"measurement": "Activity", "setting": "HepG2 [10]", "result": 88.46, "unit": "%"},
      {"measurement": "Activity", "setting": "[11]", "result": -18.5, "unit": "%"},
      {"measurement": "Activity", "setting": "HepG2 [12]", "result": 50.2, "unit": "%"},
      {"measurement": "Activity", "setting": "HepG2 [13]", "result": 0.61, "unit": "%"},
      {"measurement": "Activity", "setting": "HepG2 [14]", "result": "Active"},
      {"measurement": "selectivity ratio at 72 h", "setting": "[15]", "result": 118},
      {"measurement": "GI50", "setting": "HCT-116", "result": 2.4, "unit": "nM"},
      {"measurement": "Activity", "setting": "[16]", "result": "Non-Toxic"},
      {"measurement": "Activity", "setting": "[17]", "result": 8.4, "unit": "%"},
      {"measurement": "Activity", "setting": "HepG2 [18]", "result": "Dose-dependent effect"},
      {"measurement": "Activity", "setting": "HepG2 [19]", "result": 3.11, "unit": "%"},
      {"measurement": "Activity", "setting": "HepG2 [20]", "result": 30.66, "unit": "%"},
      {"measurement": "solubility", "setting": "[21]", "result": "> 1000", "unit": "µg/mL"}
    ]}
  ]
}
